The text below walks through data of ChEMBL document CHEMBL4393723, “Caffeic acid phenethyl ester (CAPE)-derivatives act as selective inhibitors of acetylcholinesterase” (Eur J Med Chem, 2019).

The test system of one series is NIH3T3. Description: Cytotoxicity against mouse NIH/3T3 cells measured after 96 hrs by SRB assay. The class given is cell-based. As to conditions: for EC50: Mus musculus, NIH3T3, 96 h; for Activity: mouse, nih3t3, 96 h. An outline of the steps:
(§1)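 Cells seeded on day 0 and exposed from 24 h to at least six concentrations (1, 3, 7, 12, 20, 30 µM), with final DMSO/DMF at most 0.5%. After 96 h treatment, fixed in 10% TCA for 24 h at 4 °C and stained about 20 min with 0.4% SRB in 1% acetic acid. Bound dye dissolved in 10 mM Tris base, read at 570 nm. EC50 from 4-parameter Hill fit (top 100, bottom 0), three independent experiments in triplicate.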
In general terms: In SRB staining, fixed cells bind dye roughly in proportion to their protein.

A further series concerns MCF7. Description: Cytotoxicity against human MCF7 cells measured after 96 hrs by SRB assay. Format: cell-based. As to conditions: for EC50: Homo sapiens, MCF7, 96 h; for Activity: human, mcf7, 96 h. Put shortly: as §1
The subject of a further series is SW-1736. Kind of series: Cytotoxicity against human SW1736 cells measured after 96 hrs by SRB assay. As to conditions: for EC50: Homo sapiens, SW-1736, 96 h; for Activity: human, sw-1736, 96 h. The class given is cell-based. An outline of the steps: as §1
In the next series the test system is HT-29. Kind of series: Cytotoxicity against human HT-29 cells measured after 96 hrs by SRB assay. The class given is cell-based. As to conditions: for EC50: Homo sapiens, HT-29, 96 h; for Activity: human, ht-29, 96 h. Put shortly:
as §1

For another series, the system named is A2780. Description: Cytotoxicity against human A2780 cells measured after 96 hrs by SRB assay. The class given is cell-based. As to conditions: for EC50: Homo sapiens, A2780, 96 h; for Activity: human, a2780, 96 h. An outline of the steps: as §1
A further series concerns FaDu. Kind of series: Cytotoxicity against human FADU cells measured after 96 hrs by SRB assay. Format: cell-based. As to conditions: for EC50: Homo sapiens, FaDu; for Activity: human, fadu. An outline of the steps:
as §1

The nature of series [1]: Solubility of the compound. The class given is physicochemical.
In series [2] the target is T1, Acetylcholinesterase (Electrophorus electricus, UniProt O42275). Kind of series: Mixed inhibition of electric eel AChE using acetylcholine iodide as substrate preincubated for 20 mins followed by substrate addition and measured every minute for 30 mins by Lineweaver-Burk plot analysis.
The target in series [3] is T1, Acetylcholinesterase. Kind of series: Mixed inhibition of electric eel AChE using butyrylcholine iodide as substrate preincubated for 20 mins followed by substrate addition and measured every minute for 30 mins Dixon/Cornish-Bowden plot analysis.

T1 sequence (O42275 whole entry): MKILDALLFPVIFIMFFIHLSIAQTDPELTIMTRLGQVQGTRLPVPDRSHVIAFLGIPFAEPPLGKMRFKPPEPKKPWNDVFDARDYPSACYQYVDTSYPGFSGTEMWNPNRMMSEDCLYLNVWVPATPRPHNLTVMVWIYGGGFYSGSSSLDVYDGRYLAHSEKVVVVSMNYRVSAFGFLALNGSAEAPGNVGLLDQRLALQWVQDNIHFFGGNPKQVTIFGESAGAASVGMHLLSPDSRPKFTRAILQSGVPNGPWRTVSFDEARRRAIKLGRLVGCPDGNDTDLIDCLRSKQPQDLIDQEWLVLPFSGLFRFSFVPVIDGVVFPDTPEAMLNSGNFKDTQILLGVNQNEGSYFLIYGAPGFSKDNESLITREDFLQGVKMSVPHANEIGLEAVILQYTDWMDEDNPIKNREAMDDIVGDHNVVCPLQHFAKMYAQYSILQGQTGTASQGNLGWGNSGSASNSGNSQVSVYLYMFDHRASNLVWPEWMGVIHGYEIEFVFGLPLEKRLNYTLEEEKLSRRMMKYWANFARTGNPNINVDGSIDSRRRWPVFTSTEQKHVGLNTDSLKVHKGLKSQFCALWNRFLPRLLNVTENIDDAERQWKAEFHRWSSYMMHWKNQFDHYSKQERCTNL

On to `COc1ccc(/C=C/C(=O)OCCc2ccccc2)cc1OC`, for which the half-maximal effective concentration (EC50) in the series with NIH3T3 worked out at 17.7 µM; in the series on MCF7, 16.2 µM; in the series on SW-1736, 16.7 µM; in the series on HT-29, 16.7 µM; with A2780, 17 µM; in the series with FaDu, 17.2 µM.
With `O=C(/C=C/c1ccc(OCc2ccccc2)c(OCc2ccccc2)c1)OCCc1ccc(OC(=O)/C=C/c2ccc(OCc3ccccc3)c(OCc3ccccc3)c2)cc1`, the solubility result in [1] is reported as “Insoluble”.
As to `O=C(/C=C/c1ccc(OCc2ccccc2)c(OCc2ccccc2)c1)OCCc1ccccc1O`, the inhibitory constant (Ki) was determined as 8.55 µM at Acetylcholinesterase [2] and 12.1 µM on Acetylcholinesterase [3].
In the case of `O=C(/C=C/c1ccc(OCc2ccccc2)c(OCc2ccccc2)c1)OCCc1cccc(OC(=O)/C=C/c2ccc(OCc3ccccc3)c(OCc3ccccc3)c2)c1`, in series [1], the solubility result was “Insoluble”.
Turning to `COc1cc(/C=C/C(=O)OCCc2ccccc2)cc(OC)c1OCCc1ccccc1`, the inhibitory constant (Ki) at Acetylcholinesterase [2] was determined as 1.97 µM; on Acetylcholinesterase [3], 2.44 µM. Further, the Activity entry in the series on NIH3T3, in the series with MCF7, with SW-1736, in the series with HT-29, with A2780 and with FaDu was “Non-Toxic” in each case.
Take `O=C(/C=C/c1ccc(OCc2ccccc2)c(OCc2ccccc2)c1)OCCc1ccccc1OC(=O)/C=C/c1ccc(OCc2ccccc2)c(OCc2ccccc2)c1`: in series [1], the solubility entry was “Insoluble”.
For `O=C(/C=C/c1ccc(OCc2ccccc2)c(OCc2ccccc2)c1)OCCc1ccc(OC(=O)/C=C/c2ccc(OCc3ccccc3)c(OCc3ccccc3)c2)c(OC(=O)/C=C/c2ccc(OCc3ccccc3)c(OCc3ccccc3)c2)c1`, the Ki was found to be 0.72 µM on Acetylcholinesterase [2] and 1.8 µM on Acetylcholinesterase [3]. Moreover, the Activity entry in the series with NIH3T3, with MCF7, in the series with SW-1736, in the series with HT-29, with A2780 and with FaDu was “Non-Toxic” in each case.
For the molecule `O=C(/C=C/c1cccc(Cl)c1)OCCc1ccccc1`, the results for the Ki on Acetylcholinesterase [2] and on Acetylcholinesterase [3] were 14.2 µM and 56.6 µM, respectively.
The like results for `COc1ccc(/C=C/C(=O)OCCc2ccccc2)c(OC)c1` were, in that order, 11.9 µM and 34.8 µM.
On to `O=C(/C=C/c1cccc(Br)c1)OCCc1ccccc1`, for which the results for the inhibition constant (Ki) at Acetylcholinesterase [2] and on Acetylcholinesterase [3] were 8.82 µM and 30.9 µM, respectively.
As for `O=C(/C=C/c1ccc(O)c(O)c1)OCCc1ccccc1` [CAFFEIC ACID PHENETHYL ESTER], the EC50 with NIH3T3 was 21.4 µM; in the series with MCF7, 12.1 µM; in the series with SW-1736, 4.7 µM; in the series with HT-29 it was more than 30 µM; in the series with A2780, 3.5 µM; in the series on FaDu, 12.1 µM.

A word on the EC50: it is the concentration giving half of the maximal effect. Read a low EC50 as greater potency. The Ki is the equilibrium dissociation constant of an inhibitor or competing ligand from its target. High values mean weaker binding, low ones tighter binding.
